Test [1] addresses T1, Glutamate NMDA receptor; Grin1/Grin2a (Rattus norvegicus) (UniProt P35439+Q00959). The test is described as follows: Potentiation of rat recombinant GluN1/GluN2A expressed in Xenopus laevis oocytes assessed as increase in glutamate/glycine-induced current response at 30 uM by two-electrode voltage clamp technique relative to control. The test is classed as cell-based. The essentials:
(§1)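 Two-electrode voltage clamp at −40 mV on Xenopus oocytes coexpressing GluN1 with GluN2A, 2B, 2C or 2D. […] Compounds came from 20 mM DMSO stocks, with 0.05–0.5% final DMSO. Some GluN2A oocytes were injected with K-BAPTA to limit current run-up. Recording solution was pH 7.4, 23 °C.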
In general terms: In two-electrode clamp one electrode senses voltage and the other passes current.

Test [2] concerns the target T2, Glutamate NMDA receptor; Grin1/Grin2b (Rattus norvegicus) (UniProt P35439+Q00960). Nature of the test: Potentiation of rat recombinant GluN1/GluN2B expressed in Xenopus laevis oocytes assessed as increase in glutamate/glycine-induced current response at 30 uM by two-electrode voltage clamp technique relative to control. The test is classed as cell-based. The essentials: as §1

In test [3] the target is T3, Glutamate NMDA receptor; Grin1/Grin2c (Rattus norvegicus) (UniProt P35439+Q00961). Nature of the test: Potentiation of rat recombinant GluN1/GluN2C expressed in Xenopus laevis oocytes assessed as increase in glutamate/glycine-induced current response at 100 uM by two-electrode voltage clamp technique relative to control. The test is classed as cell-based. The method, boiled down: as §1

The target of test [4] is T4, Ionotropic glutamate receptor NMDA 1/2D (Rattus norvegicus) (UniProt P35439+Q62645). The test is described as follows: Potentiation of rat recombinant GluN1/GluN2D expressed in Xenopus laevis oocytes assessed as increase in glutamate/glycine-induced current response at 30 uM by two-electrode voltage clamp technique relative to control. The test is classed as cell-based. The method, boiled down:
as §1

Test [5] addresses Glutamate NMDA receptor; Grin1/Grin2c (Rattus norvegicus, UniProt P35439+Q00961). The test is described as follows: Potentiation of rat recombinant GluN1/GluN2C expressed in Xenopus laevis oocytes assessed as increase in glutamate/glycine-induced current response by two-electrode voltage clamp technique relative to control. The test is classed as cell-based.
For test [6], the target named is Glutamate NMDA receptor; Grin1/Grin2a (Rattus norvegicus, UniProt P35439+Q00959). The test is described as follows: Inhibition of rat recombinant GluN1/GluN2A expressed in Xenopus laevis oocytes assessed as reduction in current response. The test is classed as cell-based.
The target of test [7] is Ionotropic glutamate receptor NMDA 1/2D (Rattus norvegicus, UniProt P35439+Q62645). The test is described as follows: Inhibition of rat recombinant GluN1/GluN2D expressed in Xenopus laevis oocytes assessed as reduction in current response. The test is classed as cell-based.
In test [8] the target is Glutamate NMDA receptor; Grin1/Grin2b (Rattus norvegicus, UniProt P35439+Q00960). Nature of the test: Inhibition of rat recombinant GluN1/GluN2B expressed in Xenopus laevis oocytes assessed as reduction in current response. The test is classed as cell-based.
Test [9] deals with T3, Glutamate NMDA receptor; Grin1/Grin2c (Rattus norvegicus). The test is described as follows: Potentiation of rat recombinant GluN1/GluN2C expressed in Xenopus laevis oocytes assessed as increase in glutamate/glycine-induced current response at 30 uM by two-electrode voltage clamp technique relative to control. It is filed as cell-based. The essentials:
as §1

For test [10], the target named is T1, Glutamate NMDA receptor; Grin1/Grin2a (Rattus norvegicus). The test is described as follows: Activity at rat recombinant GluN1/GluN2A expressed in Xenopus laevis oocytes assessed as current response at 100 uM relative to control.
The target of test [11] is T2, Glutamate NMDA receptor; Grin1/Grin2b (Rattus norvegicus). The test is described as follows: Activity at rat recombinant GluN1/GluN2B expressed in Xenopus laevis oocytes assessed as current response at 100 uM relative to control.
The target of test [12] is T4, Ionotropic glutamate receptor NMDA 1/2D (Rattus norvegicus). The test is described as follows: Activity at rat recombinant GluN1/GluN2D expressed in Xenopus laevis oocytes assessed as current response at 100 uM relative to control.
For test [13], the species on record is Homo sapiens. The test is described as follows: Potentiation of recombinant purinergic receptor (unknown origin).
The target of test [14] is Glutamate receptor 1 (Rattus norvegicus) (UniProt P19490). Nature of the test: Potentiation of recombinant homomeric GluA1 AMPA receptor (rat) at 30 uM relative to control.
For test [15], the target named is T3, Glutamate NMDA receptor; Grin1/Grin2c (Rattus norvegicus). The test is described as follows: Potentiation of rat recombinant GluN1/GluN2C expressed in Xenopus laevis oocytes assessed as glutamate-induced current response at 68 uM by two-electrode voltage clamp technique. The test is classed as cell-based.
The target of test [16] is Glutamate receptor ionotropic, kainate 2 (Rattus norvegicus) (UniProt P42260). The test is described as follows: Potentiation of recombinant homomeric GluK2 receptor (rat) at 120 uM relative to control.
Test [17] addresses T3, Glutamate NMDA receptor; Grin1/Grin2c (Rattus norvegicus). The test is described as follows: Potentiation of rat recombinant GluN1/GluN2C expressed in Xenopus laevis oocytes assessed as glycine-induced current response at 68 uM by two-electrode voltage clamp technique. The test is classed as cell-based.
For test [18] the target is unchanged. Nature of the test: Potentiation of rat recombinant GluN1/GluN2C expressed in Xenopus laevis oocytes assessed as glutamte/glycine-induced current response at 20 uM at 30 mV. The test is classed as cell-based.
Test [19] shares this target. Nature of the test: Potentiation of rat recombinant GluN1/GluN2C expressed in Xenopus laevis oocytes assessed as glutamte/glycine-induced current response at 20 uM at -40 mV. The test is classed as cell-based.
Test [20] is filed under the species Homo sapiens. Nature of the test: Potentiation of recombinant serotonin receptor (unknown origin).
The species named for test [21] is Homo sapiens. Nature of the test: Potentiation of recombinant nicotinic receptor (unknown origin).
The species named for test [22] is Homo sapiens. The test is described as follows: Potentiation of recombinant GABA receptor (unknown origin).
The species named for test [23] is Homo sapiens. Nature of the test: Potentiation of recombinant glycine receptor (unknown origin).
Test [24] deals with T3, Glutamate NMDA receptor; Grin1/Grin2c (Rattus norvegicus). The test is described as follows: Effect on rat recombinant GluN1/GluN2C expressed in Xenopus laevis oocytes assessed as reversal potential of glycine/glutamate-induced current response (reference value: -5.1 +/- 0.8 mV). The test is classed as cell-based. The essentials: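 Reversal potential of GluN1/GluN2C currents in cRNA-injected Xenopus oocytes by two-electrode voltage clamp. […] Recording solution was Ba²⁺-containing HEPES saline, pH 7.4, 23 °C.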

Test [25] has the same target. Nature of the test: Agonist activity at rat recombinant GluN1/GluN2C expressed in Xenopus laevis oocytes by two-electrode voltage clamp technique relative to control. It is filed as cell-based.
For test [26], the species on record is Homo sapiens. The test is described as follows: Potentiation of recombinant kainate receptor (unknown origin).

Results on four compounds are retold here after ChEMBL document CHEMBL3232993, “Design, synthesis, and structure-activity relationship of a novel series of GluN2C-selective potentiators” (J Med Chem, 2014).

Active and inactive are the calls of the source. The calls are words filed in the database; no cut-off is given here.

Sequence of Glutamate receptor 1 (Rattus norvegicus) (P19490 whole entry, looked up): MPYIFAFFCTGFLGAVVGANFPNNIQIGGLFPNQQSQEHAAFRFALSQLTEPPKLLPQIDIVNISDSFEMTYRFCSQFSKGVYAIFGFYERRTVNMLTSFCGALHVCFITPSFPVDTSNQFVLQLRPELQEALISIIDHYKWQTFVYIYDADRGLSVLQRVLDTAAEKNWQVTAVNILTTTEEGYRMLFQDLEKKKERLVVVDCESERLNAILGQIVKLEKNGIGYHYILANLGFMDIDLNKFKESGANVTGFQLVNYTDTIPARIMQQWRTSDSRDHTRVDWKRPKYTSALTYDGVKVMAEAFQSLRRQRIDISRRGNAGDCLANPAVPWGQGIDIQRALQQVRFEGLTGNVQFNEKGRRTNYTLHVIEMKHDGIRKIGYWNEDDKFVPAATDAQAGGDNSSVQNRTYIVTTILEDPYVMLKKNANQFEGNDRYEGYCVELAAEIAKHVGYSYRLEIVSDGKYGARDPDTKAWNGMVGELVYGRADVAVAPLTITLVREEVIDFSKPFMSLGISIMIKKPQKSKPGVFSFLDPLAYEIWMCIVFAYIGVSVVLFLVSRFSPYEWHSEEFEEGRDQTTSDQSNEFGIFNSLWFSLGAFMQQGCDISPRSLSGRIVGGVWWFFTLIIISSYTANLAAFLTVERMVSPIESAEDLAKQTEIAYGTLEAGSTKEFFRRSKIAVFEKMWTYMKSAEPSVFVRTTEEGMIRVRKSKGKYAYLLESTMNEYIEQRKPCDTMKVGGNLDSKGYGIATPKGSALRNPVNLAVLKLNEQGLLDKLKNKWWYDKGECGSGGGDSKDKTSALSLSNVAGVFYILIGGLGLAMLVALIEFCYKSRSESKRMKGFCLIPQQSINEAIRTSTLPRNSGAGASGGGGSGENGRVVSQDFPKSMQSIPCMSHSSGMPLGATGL
Sequence of Glutamate receptor ionotropic, kainate 2 (Rattus norvegicus) (P42260 whole entry, looked up): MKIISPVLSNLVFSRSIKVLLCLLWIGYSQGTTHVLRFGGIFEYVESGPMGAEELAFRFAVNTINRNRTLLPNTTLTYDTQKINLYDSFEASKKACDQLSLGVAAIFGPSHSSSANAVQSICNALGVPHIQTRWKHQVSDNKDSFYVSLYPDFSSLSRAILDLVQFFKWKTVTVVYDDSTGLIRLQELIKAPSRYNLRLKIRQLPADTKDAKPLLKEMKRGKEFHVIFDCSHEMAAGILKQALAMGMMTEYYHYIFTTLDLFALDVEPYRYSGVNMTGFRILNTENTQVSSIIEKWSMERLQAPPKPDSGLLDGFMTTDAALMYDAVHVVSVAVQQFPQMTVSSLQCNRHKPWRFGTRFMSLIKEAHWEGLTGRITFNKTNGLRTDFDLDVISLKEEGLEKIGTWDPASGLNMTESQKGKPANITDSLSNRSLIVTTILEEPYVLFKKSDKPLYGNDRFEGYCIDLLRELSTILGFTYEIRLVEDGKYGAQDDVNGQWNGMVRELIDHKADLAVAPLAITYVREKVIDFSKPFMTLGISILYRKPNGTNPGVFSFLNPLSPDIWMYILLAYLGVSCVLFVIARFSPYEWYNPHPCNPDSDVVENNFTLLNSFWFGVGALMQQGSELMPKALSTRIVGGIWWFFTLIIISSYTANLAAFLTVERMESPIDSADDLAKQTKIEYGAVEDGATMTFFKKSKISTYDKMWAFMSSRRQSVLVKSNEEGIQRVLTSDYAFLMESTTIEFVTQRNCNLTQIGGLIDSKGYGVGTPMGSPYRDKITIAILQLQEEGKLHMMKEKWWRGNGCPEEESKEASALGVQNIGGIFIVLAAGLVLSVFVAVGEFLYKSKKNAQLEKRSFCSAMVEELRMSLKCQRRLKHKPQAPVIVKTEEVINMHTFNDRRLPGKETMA

Take `COC(=O)c1ccc(C2C(C(=O)C(C)C)=C(O)C(=O)N2CCc2c[nH]c3ccccc23)cc1` (stereo not drawn): the results for the Activity in test [1], in test [2] and in [4] were 95%, 87% and 89%, respectively. For the same compound, the max activation in [3] stood at 119%. In test [5], the EC50 was 61 µM.

For the compound `COC(=O)c1ccc(C2C(C(=O)c3ccncc3)=C(O)C(=O)N2CCc2cccc3ccccc23)cc1` (stereo not drawn), the Activity is 44% in test [1], 20% in test [2], 18% in test [4] and 34% in [9]. In addition, the IC50 in [6] was found to be 18 µM; in test [7] it was 5.7 µM; in test [8] it was 7.2 µM.

On to `COC(=O)c1ccc(C2C(C(=O)c3cccc(O)c3)=C(O)C(=O)N2CCc2c[nH]c3ccccc23)cc1` (stereo not drawn), for which the Activity in test [1] was found to be 89%; in test [2], 65%; in [4], 69%; in [9], 169%. The results for the residual activity in test [10], in [11] and in [12] were 76%, 42% and 48%, respectively. Besides, the max activation in [9] was found to be 176%. In [5], the 50% effective concentration (EC50) was found to be 7 µM.

`COC(=O)c1ccc(C2C(C(C)=O)=C(O)C(=O)N2CCc2c[nH]c3ccccc23)cc1` (stereo not drawn): the result (in the test listed under Homo sapiens [13]; in test [15]; in test [17]; in the test listed under Homo sapiens [20]; in the test listed under Homo sapiens [21]; in the test listed under Homo sapiens [22]) was inactive. The result (in the test listed under Homo sapiens [23]; in test [25]; in the test listed under Homo sapiens [26]) was inactive. The max activation in test [3] worked out at 238%; in test [9], 275%. For the same compound, the Activity in test [14] was 97%; in [16] it was 95%; in test [18], 180%; in [19], 202%; in test [9], 196%; in test [24], -5 mV.

As usually defined, the EC50 is the concentration needed to bring the measured effect to its halfway point. The term IC50 denotes the point on the concentration scale where inhibition reaches its midpoint. For orientation: residual activity means what remains of the control signal, in per cent.
